Measured values gathered from unrelated publications.
Compare with care: the assays were run in different laboratories.
Organism: Plasmodium falciparum
Effect on: parasite growth
Notes: blood stage

SMILES | test | test system | conditions | IC50
CN(Cc1cnc2nc(N)nc(N)c2n1)c1ccc(C(=O)N[C@@H](CCC(=O)O)C(=O)O)cc1 |  | NF54 |  | 51.5 nM
N=C(CC(O)c1nc2cc(F)ccc2c2ccc(F)cc12)Nc1ccc(F)cc1 (stereo not shown) | ELISA | 3D7 | 72 h | 407 nM
CO[C@H]1/C=C/O[C@@]2(C)Oc3c(C)c(O)c4c(O)c(c(/C=N/N5CCN(C6CCCC6)CC5)c(O)c4c3C2=O)NC(=O)/C(C)=C\C=C\[C@H](C)[C@H](O)[C@@H](C)[C@@H](O)[C@@H](C)[C@H](OC(C)=O)[C@@H]1C | SYBR Green | 3D7 |  | 238 nM
CCCCCCCCCCCCCCCCCC(=O)O | SYBR Green | 3D7 | 48 h | 7.66 µg/mL
N=C(CC(O)c1cc2cccnc2c2cccnc12)Nc1ccc(F)cc1 (stereo not shown) | ELISA | 3D7 | 72 h | 3200 nM
Cc1[nH]c(/C=C2\N=C(c3ccc[nH]3)C3=C2OCCO3)cc1Cc1ccc(OC(F)(F)F)cc1 | SYBR Green | D6 | 72 h | 30.3 nM
N=C(CC(O)c1nc2ccccc2c2ccc(Br)cc12)Nc1ccc(F)cc1 (stereo not shown) | ELISA | 3D7 | 72 h | 19.5 nM
CCC1=C(CC)/C(=C/c2[nH]c(Cc3ccc(Cl)cc3)cc2Cc2ccc(Cl)cc2)N=C1c1ccc[nH]1 | SYBR Green | D6 | 72 h | 79.6 nM
N=C(CC(O)c1nc2ccccc2c2ccc(Cl)cc12)Nc1ccc(F)cc1 (stereo not shown) | ELISA | 3D7 | 72 h | 18.7 nM
CCN(CC)CCCC(C)Nc1ccnc2cc(Cl)ccc12 (stereo not shown) |  | NF54 |  | 11.7 nM
CCOC1=CC(c2ccc[nH]2)=N/C1=C\c1cc(Cc2ccc(Cl)cc2)c(C)[nH]1 | SYBR Green | D6 | 72 h | 4.92 nM
COc1ccc2cc1Oc1ccc(cc1)C[C@H]1c3c(cc4c(c3Oc3cc5c(cc3OC)CCN(C)[C@@H]5C2)OCO4)CCN1C |  | NF54 |  | 188 nM
O=C1C(O)=C([C@H]2CC[C@H](c3ccc(Cl)cc3)CC2)C(=O)c2ccccc21 | SYBR Green | D6 | 72 h | 0.106 nM
